Measurements as given in ChEMBL document CHEMBL5058577, “EUbOPEN Chemogenomics Library 2 (Multiplex)” (2022).

Tested on: HEK-293T
Assay: Multiplex assay against HEK293T
Type: toxicity, cell-based
Settings: human
Outline: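 Tubulin, mitochondrial-mass and membrane-permeability phenotypes are per cents of healthy-nucleus cells. Cells were gated by CellPathfinder machine learning into Hoechst high-intensity objects or normal cells, normal cells into healthy, pyknosed or fragmented nuclei, and pyknosed cells into mitotic or apoptotic. Before that, live cells stained at seeding with Hoechst33342, BioTracker Green Microtubule Cytoskeleton Dye, MitoTracker Red and Annexin V Alexa Fluor 680 were imaged on a CQ1 microscope at 37°C and 5% CO2 after compound addition.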

[1] = 12 h, 1 µM, compound concentration 1 uM, replicate 1
[2] = 12 h, 1 µM, compound concentration 1 uM, replicate 2
[3] = 12 h, 10 µM, compound concentration 10 uM, replicate 1
[4] = 12 h, 10 µM, compound concentration 10 uM, replicate 2
[5] = 24 h, 1 µM, compound concentration 1 uM, replicate 1
[6] = 24 h, 1 µM, compound concentration 1 uM, replicate 2
[7] = 24 h, 10 µM, compound concentration 10 uM, replicate 1
[8] = 24 h, 10 µM, compound concentration 10 uM, replicate 2
[9] = 48 h, 1 µM, compound concentration 1 uM, replicate 1
[10] = 48 h, 1 µM, compound concentration 1 uM, replicate 2
[11] = 48 h, 10 µM, compound concentration 10 uM, replicate 1
[12] = 48 h, 10 µM, compound concentration 10 uM, replicate 2

CCCCC(=O)N(Cc1ccc(-c2ccccc2-c2nnn[nH]2)cc1)[C@H](C(=O)O)C(C)C
Population Apoptotic (%) [1]: 44%
Population Fragmented Nuclei (%) [1]: 7%
Population Healthy Nuclei (%) [1]: 80%
Population Hoechst High Intensity Objects (%) [1]: 9%
Population Membrane Permeable-Phenotype (%) [1]: 0%
Population Mitochondria Different-Phenotype (%) [1]: 36%
Population Mitotic Cells (%) [1]: 55%
Population Normal (%) [1]: 90%
Population Pyknosed Nuclei (%) [1]: 12%
Population Tubulin-Different-Phenotype (%) [1]: 16%
Total Cell Count [1]: 469
Population Apoptotic (%) [2]: 40%
Population Fragmented Nuclei (%) [2]: 6%
Population Healthy Nuclei (%) [2]: 74%
Population Hoechst High Intensity Objects (%) [2]: 11%
Population Mitochondria Different-Phenotype (%) [2]: 49%
Population Mitotic Cells (%) [2]: 59%
Population Normal (%) [2]: 88%
Population Pyknosed Nuclei (%) [2]: 18%
Population Tubulin-Different-Phenotype (%) [2]: 21%
Total Cell Count [2]: 290
Population Apoptotic (%) [3]: 21%
Population Fragmented Nuclei (%) [3]: 7%
Population Healthy Nuclei (%) [3]: 83%
Population Hoechst High Intensity Objects (%) [3]: 5%
Population Membrane Permeable-Phenotype (%) [3]: 0%
Population Mitochondria Different-Phenotype (%) [3]: 30%
Population Mitotic Cells (%) [3]: 78%
Population Normal (%) [3]: 94%
Population Pyknosed Nuclei (%) [3]: 8%
Population Tubulin-Different-Phenotype (%) [3]: 19%
Total Cell Count [3]: 507
Population Apoptotic (%) [4]: 51%
Population Fragmented Nuclei (%) [4]: 5%
Population Healthy Nuclei (%) [4]: 81%
Population Hoechst High Intensity Objects (%) [4]: 10%
Population Mitochondria Different-Phenotype (%) [4]: 63%
Population Mitotic Cells (%) [4]: 48%
Population Normal (%) [4]: 89%
Population Pyknosed Nuclei (%) [4]: 13%
Total Cell Count [4]: 310
Population Apoptotic (%) [5]: 30%
Population Fragmented Nuclei (%) [5]: 11%
Population Healthy Nuclei (%) [5]: 78%
Population Hoechst High Intensity Objects (%) [5]: 5%
Population Membrane Permeable-Phenotype (%) [5]: 0%
Population Mitochondria Different-Phenotype (%) [5]: 21%
Population Mitotic Cells (%) [5]: 70%
Population Normal (%) [5]: 94%
Population Pyknosed Nuclei (%) [5]: 10%
Population Tubulin-Different-Phenotype (%) [5]: 12%
Total Cell Count [5]: 630
Population Apoptotic (%) [6]: 32%
Population Fragmented Nuclei (%) [6]: 9%
Population Healthy Nuclei (%) [6]: 82%
Population Hoechst High Intensity Objects (%) [6]: 6%
Population Mitochondria Different-Phenotype (%) [6]: 26%
Population Mitotic Cells (%) [6]: 67%
Population Normal (%) [6]: 93%
Population Pyknosed Nuclei (%) [6]: 8%
Total Cell Count [6]: 429
Population Apoptotic (%) [7]: 20%
Population Fragmented Nuclei (%) [7]: 9%
Population Healthy Nuclei (%) [7]: 82%
Population Hoechst High Intensity Objects (%) [7]: 5%
Population Membrane Permeable-Phenotype (%) [7]: 0%
Population Mitochondria Different-Phenotype (%) [7]: 19%
Population Mitotic Cells (%) [7]: 79%
Population Normal (%) [7]: 94%
Population Pyknosed Nuclei (%) [7]: 7%
Population Tubulin-Different-Phenotype (%) [7]: 11%
Total Cell Count [7]: 663
Population Apoptotic (%) [8]: 35%
Population Hoechst High Intensity Objects (%) [8]: 7%
Population Mitochondria Different-Phenotype (%) [8]: 30%
Population Mitotic Cells (%) [8]: 64%
Population Normal (%) [8]: 92%
Population Tubulin-Different-Phenotype (%) [8]: 13%
Total Cell Count [8]: 420
Population Apoptotic (%) [9]: 18%
Population Fragmented Nuclei (%) [9]: 13%
Population Healthy Nuclei (%) [9]: 80%
Population Hoechst High Intensity Objects (%) [9]: 2%
Population Membrane Permeable-Phenotype (%) [9]: 1%
Population Mitochondria Different-Phenotype (%) [9]: 12%
Population Mitotic Cells (%) [9]: 81%
Population Normal (%) [9]: 97%
Population Pyknosed Nuclei (%) [9]: 5%
Population Tubulin-Different-Phenotype (%) [9]: 7%
Total Cell Count [9]: 1024
Population Apoptotic (%) [10]: 19%
Population Fragmented Nuclei (%) [10]: 14%
Population Healthy Nuclei (%) [10]: 79%
Population Hoechst High Intensity Objects (%) [10]: 3%
Population Membrane Permeable-Phenotype (%) [10]: 0%
Population Mitochondria Different-Phenotype (%) [10]: 16%
Population Mitotic Cells (%) [10]: 80%
Population Normal (%) [10]: 96%
Population Pyknosed Nuclei (%) [10]: 6%
Population Tubulin-Different-Phenotype (%) [10]: 9%
Total Cell Count [10]: 653
Population Apoptotic (%) [11]: 14%
Population Fragmented Nuclei (%) [11]: 14%
Population Healthy Nuclei (%) [11]: 81%
Population Hoechst High Intensity Objects (%) [11]: 1%
Population Membrane Permeable-Phenotype (%) [11]: 2%
Population Mitochondria Different-Phenotype (%) [11]: 8%
Population Mitotic Cells (%) [11]: 85%
Population Normal (%) [11]: 98%
Population Pyknosed Nuclei (%) [11]: 3%
Population Tubulin-Different-Phenotype (%) [11]: 8%
Total Cell Count [11]: 1205
Population Apoptotic (%) [12]: 15%
Population Healthy Nuclei (%) [12]: 78%
Population Hoechst High Intensity Objects (%) [12]: 2%
Population Membrane Permeable-Phenotype (%) [12]: 0%
Population Mitochondria Different-Phenotype (%) [12]: 17%
Population Mitotic Cells (%) [12]: 84%
Population Normal (%) [12]: 97%
Population Pyknosed Nuclei (%) [12]: 7%
Total Cell Count [12]: 623

Cc1onc(-c2ccccc2Cl)c1C(=O)N(C)c1ccc(Cl)cc1
Population Apoptotic (%) [1]: 35%
Population Fragmented Nuclei (%) [1]: 8%
Population Healthy Nuclei (%) [1]: 79%
Population Hoechst High Intensity Objects (%) [1]: 9%
Population Membrane Permeable-Phenotype (%) [1]: 0%
Population Mitochondria Different-Phenotype (%) [1]: 41%
Population Mitotic Cells (%) [1]: 64%
Population Normal (%) [1]: 90%
Population Pyknosed Nuclei (%) [1]: 12%
Population Tubulin-Different-Phenotype (%) [1]: 25%
Total Cell Count [1]: 375
Population Apoptotic (%) [2]: 37%
Population Fragmented Nuclei (%) [2]: 3%
Population Healthy Nuclei (%) [2]: 84%
Population Hoechst High Intensity Objects (%) [2]: 6%
Population Mitochondria Different-Phenotype (%) [2]: 59%
Population Mitotic Cells (%) [2]: 62%
Population Normal (%) [2]: 93%
Total Cell Count [2]: 320
Population Apoptotic (%) [3]: 38%
Population Fragmented Nuclei (%) [3]: 7%
Population Healthy Nuclei (%) [3]: 79%
Population Hoechst High Intensity Objects (%) [3]: 12%
Population Membrane Permeable-Phenotype (%) [3]: 0%
Population Mitochondria Different-Phenotype (%) [3]: 49%
Population Mitotic Cells (%) [3]: 61%
Population Normal (%) [3]: 87%
Population Pyknosed Nuclei (%) [3]: 13%
Population Tubulin-Different-Phenotype (%) [3]: 43%
Total Cell Count [3]: 357
Population Apoptotic (%) [4]: 45%
Population Fragmented Nuclei (%) [4]: 4%
Population Healthy Nuclei (%) [4]: 80%
Population Hoechst High Intensity Objects (%) [4]: 6%
Population Mitochondria Different-Phenotype (%) [4]: 65%
Population Mitotic Cells (%) [4]: 54%
Population Normal (%) [4]: 93%
Population Pyknosed Nuclei (%) [4]: 14%
Population Tubulin-Different-Phenotype (%) [4]: 35%
Total Cell Count [4]: 330
Population Apoptotic (%) [5]: 23%
Population Fragmented Nuclei (%) [5]: 9%
Population Healthy Nuclei (%) [5]: 81%
Population Hoechst High Intensity Objects (%) [5]: 5%
Population Membrane Permeable-Phenotype (%) [5]: 1%
Population Mitochondria Different-Phenotype (%) [5]: 21%
Population Mitotic Cells (%) [5]: 76%
Population Normal (%) [5]: 94%
Population Pyknosed Nuclei (%) [5]: 9%
Population Tubulin-Different-Phenotype (%) [5]: 14%
Total Cell Count [5]: 523
Population Apoptotic (%) [6]: 42%
Population Fragmented Nuclei (%) [6]: 5%
Population Hoechst High Intensity Objects (%) [6]: 3%
Population Mitochondria Different-Phenotype (%) [6]: 44%
Population Mitotic Cells (%) [6]: 57%
Population Normal (%) [6]: 96%
Population Pyknosed Nuclei (%) [6]: 12%
Population Tubulin-Different-Phenotype (%) [6]: 18%
Total Cell Count [6]: 383
Population Apoptotic (%) [7]: 45%
Population Fragmented Nuclei (%) [7]: 8%
Population Healthy Nuclei (%) [7]: 79%
Population Hoechst High Intensity Objects (%) [7]: 5%
Population Membrane Permeable-Phenotype (%) [7]: 1%
Population Mitochondria Different-Phenotype (%) [7]: 32%
Population Mitotic Cells (%) [7]: 54%
Population Normal (%) [7]: 94%
Population Pyknosed Nuclei (%) [7]: 12%
Population Tubulin-Different-Phenotype (%) [7]: 20%
Total Cell Count [7]: 478
Population Apoptotic (%) [8]: 29%
Population Fragmented Nuclei (%) [8]: 7%
Population Healthy Nuclei (%) [8]: 82%
Population Hoechst High Intensity Objects (%) [8]: 3%
Population Membrane Permeable-Phenotype (%) [8]: 0%
Population Mitochondria Different-Phenotype (%) [8]: 47%
Population Mitotic Cells (%) [8]: 70%
Population Normal (%) [8]: 96%
Population Pyknosed Nuclei (%) [8]: 9%
Total Cell Count [8]: 413
Population Apoptotic (%) [9]: 21%
Population Fragmented Nuclei (%) [9]: 14%
Population Healthy Nuclei (%) [9]: 79%
Population Hoechst High Intensity Objects (%) [9]: 2%
Population Membrane Permeable-Phenotype (%) [9]: 0%
Population Mitochondria Different-Phenotype (%) [9]: 11%
Population Mitotic Cells (%) [9]: 78%
Population Normal (%) [9]: 97%
Population Pyknosed Nuclei (%) [9]: 6%
Population Tubulin-Different-Phenotype (%) [9]: 9%
Total Cell Count [9]: 932
Population Apoptotic (%) [10]: 31%
Population Fragmented Nuclei (%) [10]: 11%
Population Healthy Nuclei (%) [10]: 82%
Population Membrane Permeable-Phenotype (%) [10]: 1%
Population Mitochondria Different-Phenotype (%) [10]: 23%
Population Mitotic Cells (%) [10]: 68%
Population Pyknosed Nuclei (%) [10]: 5%
Population Tubulin-Different-Phenotype (%) [10]: 12%
Total Cell Count [10]: 620
Population Apoptotic (%) [11]: 33%
Population Fragmented Nuclei (%) [11]: 14%
Population Healthy Nuclei (%) [11]: 76%
Population Hoechst High Intensity Objects (%) [11]: 3%
Population Membrane Permeable-Phenotype (%) [11]: 1%
Population Mitochondria Different-Phenotype (%) [11]: 16%
Population Mitotic Cells (%) [11]: 66%
Population Normal (%) [11]: 96%
Population Pyknosed Nuclei (%) [11]: 8%
Population Tubulin-Different-Phenotype (%) [11]: 15%
Total Cell Count [11]: 755
Population Apoptotic (%) [12]: 20%
Population Fragmented Nuclei (%) [12]: 12%
Population Healthy Nuclei (%) [12]: 81%
Population Membrane Permeable-Phenotype (%) [12]: 0%
Population Mitochondria Different-Phenotype (%) [12]: 25%
Population Mitotic Cells (%) [12]: 79%
Population Pyknosed Nuclei (%) [12]: 6%
Population Tubulin-Different-Phenotype (%) [12]: 16%
Total Cell Count [12]: 652
